Experimental findings from ChEMBL document CHEMBL3576819, “Design, synthesis, biological evaluation and molecular docking studies of phenylpropanoid derivatives as potent anti-hepatitis B virus agents” (Eur J Med Chem, 2015) are described below.

The test system of assay [1] is Hepatitis B virus. Nature of the assay: Antiviral activity against Hepatitis B virus infected in human HepG2.2.15 cells assessed as inhibition of HBsAg secretion at 37.5 uM after 9 days by ELISA. The following applies: HepG2 2.2.15, 216 h. Type of assay: functional. In outline:
(§1)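 HepG2.2.15 cells (MEM, 10% FBS, 380 µg/ml G418) seeded at 1×10^5 cells/ml, held 24 h at 37 °C, then treated with various drug concentrations; medium with drug renewed every 3 d for up to 9 d. Culture medium sampled on days 3, 6 and 9, stored at -20 °C, and assayed for secreted antigen. Lamivudine as positive control; IC50 = 50% inhibition of secretion; means of at least two experiments.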

For assay [2], the system named is Hepatitis B virus. Nature of the assay: Antiviral activity against Hepatitis B virus infected in human HepG2.2.15 cells assessed as inhibition of HBsAg secretion at 150 uM after 9 days by ELISA. The assay is classed as functional. The following applies: HepG2 2.2.15, 216 h. In outline:
as §1

For assay [3], the system named is Hepatitis B virus. Nature of the assay: Antiviral activity against Hepatitis B virus infected in human HepG2.2.15 cells assessed as cell survival at 300 uM after 9 days (reference value: 100%). Type of assay: functional. The settings on record: HepG2 2.2.15, 216 h. In short, it runs like this: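 HepG2.2.15 cells (MEM, 10% FBS, 380 µg/ml G418, 37 °C, 5% CO2) seeded at 1×10^5 cells/ml, cultured 24 h, then exposed to various drug concentrations; drug-containing medium renewed every 3 d. OD read at 450 nm after 9 days; percent cell death calculated; CC50 = concentration killing 50% of cells. Means of at least two experiments.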

Assay [4] relates to Hepatitis B virus. Briefly: Antiviral activity against Hepatitis B virus infected in human HepG2.2.15 cells assessed as inhibition of HBeAg secretion at 300 uM after 6 days by ELISA. Type of assay: functional. The following applies: HepG2 2.2.15, 144 h. In short, it runs like this: as §1
The subject of assay [5] is Hepatitis B virus. Nature of the assay: Antiviral activity against Hepatitis B virus infected in human HepG2.2.15 cells assessed as inhibition of HBeAg secretion by ELISA. The assay is classed as functional, organism-based. The settings on record: HepG2 2.2.15. In outline: as §1
The test system of assay [6] is Hepatitis B virus. Briefly: Antiviral activity against Hepatitis B virus infected in human HepG2.2.15 cells assessed as inhibition of HBV DNA copies per uL at 300 uM after 3 days by real-time fluorescence quantitative PCR analysis. Type of assay: functional. The following applies: HepG2 2.2.15, 72 h.
Assay [7] has as its system Hepatitis B virus. Nature of the assay: Antiviral activity against Hepatitis B virus infected in human HepG2.2.15 cells assessed as inhibition of HBsAg secretion at 300 uM after 3 days by ELISA. Type of assay: functional. The following applies: HepG2 2.2.15, 72 h. In short, it runs like this: as §1
The nature of assay [8]: Selectivity index, ratio of CC50 for human HepG2.2.15 cells to IC50 for Hepatitis B virus infected in human HepG2.2.15 cells assessed as inhibition of HBeAg secretion. The assay is classed as functional. In short, it runs like this: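 Selectivity index computed as CC50/IC50, with CC50 from cell death of HepG2.2.15 cells after 9 days of treatment (OD 450 nm) and IC50 from 50% inhibition of HBeAg or HBsAg secretion in the same cells; medium with drug renewed every 3 d.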

In assay [9] the test system is Hepatitis B virus. Nature of the assay: Antiviral activity against Hepatitis B virus infected in human HepG2.2.15 cells assessed as inhibition of HBsAg secretion at 75 uM after 3 days by ELISA. Type of assay: functional. The settings on record: HepG2 2.2.15, 72 h. In outline: as §1
The subject of assay [10] is Hepatitis B virus. Nature of the assay: Antiviral activity against Hepatitis B virus infected in human HepG2.2.15 cells assessed as inhibition of HBV DNA copies per uL at 37.5 uM after 9 days by real-time fluorescence quantitative PCR analysis. The assay is classed as functional. The settings on record: HepG2 2.2.15, 216 h.
Assay [11] deals with Hepatitis B virus. Nature of the assay: Antiviral activity against Hepatitis B virus infected in human HepG2.2.15 cells assessed as inhibition of HBV DNA copies per uL at 37.5 uM after 6 days by real-time fluorescence quantitative PCR analysis. Type of assay: functional. The settings on record: HepG2 2.2.15, 144 h.
For assay [12], the system named is Hepatitis B virus. Briefly: Antiviral activity against Hepatitis B virus infected in human HepG2.2.15 cells assessed as inhibition of HBV DNA replication by real-time fluorescence quantitative PCR analysis. Type of assay: functional, organism-based. The settings on record: HepG2 2.2.15.
Assay [13] can be described thus: Selectivity index, ratio of CC50 for human HepG2.2.15 cells to IC50 for Hepatitis B virus infected in human HepG2.2.15 cells assessed as inhibition of HBV DNA replication. The assay is classed as functional.
In assay [14] the test system is Hepatitis B virus. Briefly: Antiviral activity against Hepatitis B virus infected in human HepG2.2.15 cells assessed as inhibition of HBeAg secretion at 37.5 uM after 6 days by ELISA. Type of assay: functional. The following applies: HepG2 2.2.15, 144 h. In short, it runs like this:
as §1

The test system of assay [15] is Hepatitis B virus. Briefly: Antiviral activity against Hepatitis B virus infected in human HepG2.2.15 cells assessed as inhibition of HBeAg secretion at 75 uM after 3 days by ELISA. The assay is classed as functional. The following applies: HepG2 2.2.15, 72 h. In short, it runs like this: as §1
Assay [16] concerns Hepatitis B virus. Briefly: Antiviral activity against Hepatitis B virus infected in human HepG2.2.15 cells assessed as inhibition of HBsAg secretion at 300 uM after 9 days by ELISA. Type of assay: functional. The following applies: HepG2 2.2.15, 216 h. In short, it runs like this: as §1
Assay [17] deals with Hepatitis B virus. Briefly: Antiviral activity against Hepatitis B virus infected in human HepG2.2.15 cells assessed as inhibition of HBsAg secretion at 37.5 uM after 3 days by ELISA. Type of assay: functional. The settings on record: HepG2 2.2.15, 72 h. In short, it runs like this: as §1
The subject of assay [18] is Hepatitis B virus. Briefly: Antiviral activity against Hepatitis B virus infected in human HepG2.2.15 cells assessed as inhibition of HBsAg secretion at 37.5 uM after 6 days by ELISA. The assay is classed as functional. The following applies: HepG2 2.2.15, 144 h. In outline: as §1

Turning to `O=C(/C=C/c1ccc2c(c1)OCO2)O/N=C/c1ccccn1`, the inhibition at 37.5 µM with Hepatitis B virus [1] stood at 70.7%; with Hepatitis B virus [10], 58.4%; in the assay with Hepatitis B virus [11], 38.1%; in the assay on Hepatitis B virus [14], 66.5%; in the assay with Hepatitis B virus [17] it was 36.4%; in the assay with Hepatitis B virus [18] it was 55.4%. Further, in the assay on Hepatitis B virus [2], the inhibition at 150 µM was 86.9%. Further, in the assay with Hepatitis B virus [3], the viability at 300 µM is 35.1%. The inhibition at 300 µM in the assay with Hepatitis B virus [4] was 85.1%; in the assay on Hepatitis B virus [6], 62.8%; with Hepatitis B virus [7], 75.8%; in the assay on Hepatitis B virus [16], 93%. Further, the IC50 was 6.2 µM with Hepatitis B virus [5] and 23.4 µM in the assay with Hepatitis B virus [12]. The “Ratio CC50/IC50” value was 40.82 in assay [8] and 10.8 in [13]. Moreover, the inhibition at 75 µM in the assay on Hepatitis B virus [9] is 58%; with Hepatitis B virus [15], 47.5%.
For the molecule `Nc1ccn([C@@H]2CS[C@H](CO)O2)c(=O)n1` [LAMIVUDINE], the inhibition at 37.5 µM with Hepatitis B virus [1] is 25.2%; with Hepatitis B virus [10] it was 69.4%; with Hepatitis B virus [11] it was 38.6%; in the assay on Hepatitis B virus [14], 12.8%; with Hepatitis B virus [17], 11.6%; in the assay with Hepatitis B virus [18], 7.98%. For the same molecule, the inhibition at 150 µM in the assay with Hepatitis B virus [2] was determined as 55.9%. The viability at 300 µM in the assay with Hepatitis B virus [3] was determined as 75.2%. Further, the inhibition at 300 µM in the assay with Hepatitis B virus [4] turned out to be 39.9%; with Hepatitis B virus [6] it was 59.5%; with Hepatitis B virus [7] it was 37.3%; in the assay with Hepatitis B virus [16] it was 60.4%. In addition, the IC50 in the assay with Hepatitis B virus [5] worked out at 267 µM; in the assay with Hepatitis B virus [12] it was 6.86 µM. Moreover, the “Ratio CC50/IC50” value in [8] is reported as 2.13; in assay [13], 82.84. The inhibition at 75 µM with Hepatitis B virus [9] stood at 22%; in the assay with Hepatitis B virus [15] it was 15.1%.
For `COc1cc(/C=C/C(=O)O/N=C/c2ccccn2)cc2c1OCO2`, the inhibition at 37.5 µM came out at 30.4% in the assay with Hepatitis B virus [1]; 36.7% with Hepatitis B virus [10]; 26.9% with Hepatitis B virus [11]; 22.7% in the assay with Hepatitis B virus [14]; 17.2% in the assay with Hepatitis B virus [17]; 25.3% with Hepatitis B virus [18]. Besides, in the assay on Hepatitis B virus [2], the inhibition at 150 µM was 70%. Besides, the viability at 300 µM in the assay on Hepatitis B virus [3] was 67.2%. For the same molecule, the inhibition at 300 µM was 75.4% with Hepatitis B virus [4], 41.1% in the assay on Hepatitis B virus [6], 58.5% in the assay with Hepatitis B virus [7] and 81.3% with Hepatitis B virus [16]. The IC50 in the assay on Hepatitis B virus [5] came to 72.9 µM; with Hepatitis B virus [12], 95 µM. The “Ratio CC50/IC50” value in assay [8] came out at 8.85; in [13], 6.78. For the same molecule, the inhibition at 75 µM was 27.2% in the assay on Hepatitis B virus [9] and 27.3% with Hepatitis B virus [15].
In the case of `COc1cc(/C=C/C(=O)O/N=C/c2ccco2)cc2c1OCO2`, the inhibition at 37.5 µM turned out to be 36.5% in the assay on Hepatitis B virus [1]; 30.5% with Hepatitis B virus [10]; 27.6% in the assay on Hepatitis B virus [11]; 30.7% in the assay with Hepatitis B virus [14]; 22.3% with Hepatitis B virus [17]; 24.9% with Hepatitis B virus [18]. The inhibition at 150 µM with Hepatitis B virus [2] was determined as 67.3%. For the same molecule, the viability at 300 µM with Hepatitis B virus [3] turned out to be 89.3%. Further, the inhibition at 300 µM in the assay on Hepatitis B virus [4] is 62%; in the assay on Hepatitis B virus [6], 46.5%; in the assay with Hepatitis B virus [7], 66.2%; in the assay on Hepatitis B virus [16], 77.2%. Further, the IC50 with Hepatitis B virus [5] came out at 75.3 µM; with Hepatitis B virus [12], 140 µM. Further, the figures for the “Ratio CC50/IC50” value in assay [8] and in [13] were 10.89 and 5.87, respectively. Further, the inhibition at 75 µM with Hepatitis B virus [9] stood at 38.8%; in the assay with Hepatitis B virus [15], 32.1%.
